# Data as given in ChEMBL document CHEMBL1811868, “Structure-activity relationship of 2-hydroxy-2-aryl-2,3-dihydro-imidazo[1,2-a]pyrimidinium salts and 2N-substituted 4(5)-aryl-2-amino-1H-imidazoles as inhibitors of biofilm formation by Salmonella Typhimurium and Pseudomonas aeruginosa” (Bioorg Med Chem, 2011).
# Activity calls are given as the source filed them.
# Tests used:
# Pseudomonas aeruginosa [1] = test: Antimicrobial activity against Pseudomonas aeruginosa PA14 assessed as inhibition of biofilm formation after 24 hrs by spectrophotometry; assay type: functional, organism-based; details: PA14, 24 h
# Method in brief: (§1)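 Static peg-lid biofilm prevention assay. Twofold serial dilutions in TSB diluted 1/20, 2–3 repeats per compound. Overnight S. Typhimurium ATCC14028 (LB-grown) or P. aeruginosa PA14 (TSB-grown) cultures were diluted 1:100, giving ~10^6 cells/well, then incubated 24 h at 25 °C without shaking. Pegs were PBS-washed, stained 30 min with 0.1% crystal violet, extracted with 30% acetic acid and read at OD570. IC50 was fitted from the concentration gradient.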
# Pseudomonas aeruginosa [2] = test: Antimicrobial activity against Pseudomonas aeruginosa PA14 assessed as inhibition of planktonic cell growth at IC50 after 24 hrs by […]; assay type: functional, organism-based
# Method in brief: (§2)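 Planktonic growth was followed by Bioscreen growth curves, not by crystal violet. Overnight cultures were diluted 1:200 in TSB 1/20 and received compound serially diluted in DMSO or EtOH, in triplicate, with solvent controls. Plates were shaken at 25 °C for at least 24 h, reading A600 every 15 min.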
# Salmonella typhimurium [3] = test: Antimicrobial activity against Salmonella Typhimurium ATCC 14028 assessed as inhibition of planktonic cell growth at IC50 after 24 hrs by […]; assay type: functional, organism-based; details: Salmonella enterica subsp. enterica serovar Typhimurium; method in brief: as §2
# Salmonella typhimurium [4] = test: Antimicrobial activity against Salmonella Typhimurium ATCC 14028 assessed as inhibition of biofilm formation after 24 hrs by spectrophotometry; assay type: functional, organism-based, Salmonella enterica subsp. enterica serovar Typhimurium; details: for IC50: Salmonella enterica, ATCC 14028, 24 h; method in brief: as §1
# Salmonella typhimurium [5] = test: Antimicrobial activity against Salmonella Typhimurium ATCC 14028 assessed as inhibition of planktonic cell growth at 40 uM after 24 hrs by […]; assay type: functional, organism-based; details: Salmonella enterica subsp. enterica serovar Typhimurium; method in brief: as §2
# Pseudomonas aeruginosa [6] = test: Antimicrobial activity against Pseudomonas aeruginosa PA14 assessed as inhibition of planktonic cell growth at 40 uM after 24 hrs by […]; assay type: functional, organism-based; method in brief: as §2
# Pseudomonas aeruginosa [7] = test: Antimicrobial activity against Pseudomonas aeruginosa PA14 assessed as inhibition of planktonic cell growth at 80 uM after 24 hrs by […]; assay type: functional, organism-based; method in brief: as §2
IC50 (Pseudomonas aeruginosa [1]),IC50 (Salmonella typhimurium [4]),Compound,growth inhibition (GI) (Pseudomonas aeruginosa [2]),growth inhibition (GI) (Salmonella typhimurium [3]),growth inhibition (GI) (Salmonella typhimurium [5]),growth inhibition (GI) (Pseudomonas aeruginosa [6]),growth inhibition (GI) (Pseudomonas aeruginosa [7]),inhibition (INH) (Salmonella typhimurium [4])
83.3 µM,51.3 µM,CCCCCCCCCCN1c2nccc[n+]2C[C@@]1(O)c1ccc(Cl)cc1,Active,Active,–,–,–,–
6.8 µM,5.6 µM,O[C@@]1(c2ccc(Cl)cc2)C[n+]2cccnc2N1C1CCCCCCCCCCC1,Active,Active,–,–,–,–
20.2 µM,18.3 µM,CCCCCCCCCN1c2nccc[n+]2C[C@@]1(O)c1ccc(Cl)cc1,Active,Active,–,–,–,–
22.9 µM,3.8 µM,CC(C)CNc1ncc(-c2ccc([N+](=O)[O-])cc2)[nH]1,inactive,inactive,inactive,–,–,–
191 µM,84.2 µM,O[C@@]1(c2ccccc2)C[n+]2cccnc2N1C1CCCCCC1,inactive,inactive,–,–,–,–
–,17.2 µM,O[C@@]1(c2ccc(F)cc2)C[n+]2cccnc2N1Cc1ccc2c(c1)OCO2,–,inactive,inactive,–,–,–
–,18.6 µM,CCCCCCCCCCN1c2nccc[n+]2C[C@@]1(O)c1ccc(OC)cc1,–,Active,–,–,–,–
26.8 µM,8.3 µM,CCCCCCCCCN1c2nccc[n+]2C[C@@]1(O)c1ccccc1,Active,Active,–,–,–,–
25.5 µM,23.4 µM,CCCCCCCN1c2nccc[n+]2C[C@@]1(O)c1ccccc1,Active,Active,–,–,–,–
–,36.7 µM,O[C@@]1(c2ccc(I)cc2)C[n+]2cccnc2N1Cc1ccccc1,–,inactive,inactive,–,–,–
4.2 µM,1.7 µM,CCCCCN1c2nccc[n+]2C[C@@]1(O)c1ccc(Br)cc1,inactive,inactive,inactive,inactive,–,–
–,53.7 µM,O[C@@]1(c2ccc3c(c2)OCO3)C[n+]2cccnc2N1Cc1ccc2c(c1)OCO2,–,inactive,–,–,–,–
22.3 µM,9.9 µM,CCCCCCCCCCN1c2nccc[n+]2C[C@@]1(O)c1ccc([N+](=O)[O-])cc1,Active,Active,–,–,–,–
456 µM,66.6 µM,Fc1ccc(-c2cnc(NCc3ccc4c(c3)OCO4)[nH]2)cc1,–,inactive,–,–,–,–
54.8 µM,378 µM,COc1ccc(-c2cnc(NC3CCCCC3)[nH]2)cc1,inactive,–,–,–,inactive,–
4.4 µM,630 µM,O=[N+]([O-])c1cccc(-c2cnc(NC3CCCCC3)[nH]2)c1,inactive,–,–,inactive,–,–
14.4 µM,9.8 µM,CCCCCCCCN1c2nccc[n+]2C[C@@]1(O)c1ccccc1,Active,Active,–,–,–,–
5.4 µM,< 6.3 µM,O=[N+]([O-])c1ccc([C@]2(O)C[n+]3cccnc3N2C2CCCCCCCCCCC2)cc1,Active,Active,–,–,–,–
26.3 µM,30.7 µM,Clc1ccc(-c2cnc(NCc3ccccc3)[nH]2)cc1,inactive,inactive,inactive,inactive,–,–
406 µM,102 µM,CCCCCCN1c2nccc[n+]2C[C@@]1(O)c1ccccc1,–,–,–,–,–,–
79.8 µM,13.7 µM,CCCCCCN1c2nccc[n+]2C[C@@]1(O)c1ccc(Cl)cc1,–,–,–,–,–,–
3.1 µM,> 400 µM,CCCCCCCCNc1ncc(-c2ccc(F)cc2)[nH]1,–,–,–,–,–,–
12.4 µM,54.7 µM,CCCCCCN1c2nccc[n+]2C[C@@]1(O)c1ccc([N+](=O)[O-])cc1,Active,Active,–,–,–,–
31.8 µM,25.3 µM,CCCCNc1ncc(-c2ccccc2)[nH]1,–,inactive,inactive,–,–,–
192 µM,466 µM,CC(C)N1c2nccc[n+]2C[C@@]1(O)c1ccc([N+](=O)[O-])cc1,–,–,–,–,–,–
13.5 µM,4.4 µM,Clc1ccc(-c2cnc(NC3CCCC3)[nH]2)cc1,inactive,inactive,inactive,inactive,–,–
99.9 µM,60.3 µM,CCCCCCCCN1c2nccc[n+]2C[C@@]1(O)c1ccc(S(C)(=O)=O)cc1,–,–,–,–,–,–

IC50 (Pseudomonas aeruginosa [1]),IC50 (Salmonella typhimurium [4]),Compound,growth inhibition (GI) (Pseudomonas aeruginosa [2]),growth inhibition (GI) (Salmonella typhimurium [3]),growth inhibition (GI) (Salmonella typhimurium [5]),growth inhibition (GI) (Pseudomonas aeruginosa [6]),growth inhibition (GI) (Pseudomonas aeruginosa [7]),inhibition (INH) (Salmonella typhimurium [4])
336 µM,52.8 µM,CCCCCCCCN1c2nccc[n+]2C[C@@]1(O)c1ccc(-c2ccc(-c3ccccc3)cc2)cc1,–,–,–,–,–,–
14.4 µM,8.8 µM,O=[N+]([O-])c1ccc([C@]2(O)C[n+]3cccnc3N2C23CC4CC(CC(C4)C2)C3)cc1,–,–,–,–,–,–
15.7 µM,7 µM,CCCCCCCCN1c2nccc[n+]2C[C@@]1(O)c1ccc(Cl)cc1,Active,Active,–,–,–,–
15.1 µM,14.7 µM,CCCCCCCCN1c2nccc[n+]2C[C@@]1(O)c1cccc2ccccc12,–,–,–,–,–,–
25 µM,36.7 µM,O=[N+]([O-])c1ccc(-c2cnc(NC3CCCCC3)[nH]2)cc1,–,inactive,inactive,–,–,–
3.7 µM,19.1 µM,COc1cccc(CNc2ncc(-c3ccc([N+](=O)[O-])cc3)[nH]2)c1,inactive,inactive,inactive,inactive,–,–
22.7 µM,12.6 µM,O[C@@]1(c2ccc(Cl)cc2)C[n+]2cccnc2N1C1CCCCCCC1,Active,Active,–,–,–,–
> 400 µM,540 µM,CC(C)N1c2nccc[n+]2C[C@@]1(O)c1ccccc1,–,–,–,–,–,–
> 800 µM,238 µM,CCCCCCCCNc1ncc(-c2cccc3ccccc23)[nH]1,–,–,–,–,–,50%
25.2 µM,102 µM,CNc1ncc(-c2ccc(F)cc2)[nH]1,inactive,–,–,inactive,–,–
372 µM,121 µM,O[C@@]1(c2ccc(Cl)cc2)C[n+]2cccnc2N1C1CCC1,–,–,–,–,–,–
–,8 µM,CC(C)CN1c2nccc[n+]2C[C@@]1(O)c1ccc(Cl)c(Cl)c1,–,inactive,Active,–,–,–
> 400 µM,> 800 µM,CN1c2nccc[n+]2C[C@@]1(O)c1ccccc1,–,–,–,–,–,–
> 800 µM,118 µM,CCCCCCCCNc1ncc(-c2ccc(Cl)c(Cl)c2)[nH]1,–,–,–,–,–,50%
12.1 µM,6.6 µM,CCCCCCCCN1c2nccc[n+]2C[C@@]1(O)c1ccc([N+](=O)[O-])cc1,Active,Active,–,–,–,–
> 800 µM,122 µM,CCCCCCCCCCCCN1c2nccc[n+]2C[C@@]1(O)c1ccc(Cl)cc1,–,–,–,–,–,–
164 µM,32.6 µM,CCCCCN1c2nccc[n+]2C[C@@]1(O)c1ccc(Cl)cc1,Active,inactive,inactive,–,–,–
24.9 µM,29.7 µM,CCCCN1c2nccc[n+]2C[C@@]1(O)c1ccc(Cl)cc1,inactive,inactive,inactive,inactive,–,–
145 µM,293 µM,CCCCN1c2nccc[n+]2C[C@@]1(O)c1ccc([N+](=O)[O-])cc1,–,–,–,–,–,–
> 800 µM,> 800 µM,CCCCCCCCCCCCCCN1c2nccc[n+]2C[C@@]1(O)c1ccc(Cl)cc1,–,–,–,–,–,–
83.4 µM,31.4 µM,CC(C)CN1c2nccc[n+]2C[C@@]1(O)c1ccc(Cl)cc1,–,inactive,inactive,–,–,–
289 µM,131 µM,CC(C)CN1c2nccc[n+]2C[C@@]1(O)c1ccccc1,–,–,–,–,–,–
6.3 µM,5.2 µM,CC(C)CN1c2nccc[n+]2C[C@@]1(O)c1ccc(Br)cc1,inactive,inactive,Active,inactive,–,–
29.9 µM,15 µM,CCCCCCCCCCN1c2nccc[n+]2C[C@@]1(O)c1ccccc1,Active,Active,–,–,–,–
> 800 µM,702 µM,CCCCNc1ncc(-c2ccc([N+](=O)[O-])cc2)[nH]1,–,–,–,–,–,–
20.4 µM,125 µM,O=[N+]([O-])c1ccc([C@]2(O)C[n+]3cccnc3N2C2CC2)cc1,–,–,–,–,–,–
179 µM,82.7 µM,O[C@@]1(c2ccc(Cl)cc2)C[n+]2cccnc2N1C1CC1,–,–,–,–,–,–
